Measured values as given in PubChem BioAssay AID463150 (The Scripps Research Institute Molecular Screening Center, 2010).
Calls of active or inactive are those of the source.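 The calls were made as follows: active = LXR activation with EC50, the half-maximal effective concentration, of 10 µM or lower; inactive = the rest.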

Molecular target: Oxysterols receptor LXR-beta (Homo sapiens) (UniProt P55055)
Assay: dose-dependent LXR ligand-binding domain activation – cell-based, luminescence, powder sample, selectivity assay for RORA inverse agonist project, dose response (AID 463150)
Details: HEK293T GAL4-LXR LBD luciferase reporter, 18-24 h
Method in brief: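 test system = HEK293T with GAL4-LXR LBD fusion and UAS luciferase reporter | schedule = 24 h bulk reverse transfection before replating, then 20 h compound exposure | technique = luminescence | control set = DMSO-treated cells as normalization reference for luminescence | compound dosing = 10-point series from nominal 10 µM | read-out basis = EC50 from four-parameter sigmoidal fit with adjustable baseline of percent activation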

Sequence of Oxysterols receptor LXR-beta (Homo sapiens) (P55055 whole entry, looked up, the tested form may be a part): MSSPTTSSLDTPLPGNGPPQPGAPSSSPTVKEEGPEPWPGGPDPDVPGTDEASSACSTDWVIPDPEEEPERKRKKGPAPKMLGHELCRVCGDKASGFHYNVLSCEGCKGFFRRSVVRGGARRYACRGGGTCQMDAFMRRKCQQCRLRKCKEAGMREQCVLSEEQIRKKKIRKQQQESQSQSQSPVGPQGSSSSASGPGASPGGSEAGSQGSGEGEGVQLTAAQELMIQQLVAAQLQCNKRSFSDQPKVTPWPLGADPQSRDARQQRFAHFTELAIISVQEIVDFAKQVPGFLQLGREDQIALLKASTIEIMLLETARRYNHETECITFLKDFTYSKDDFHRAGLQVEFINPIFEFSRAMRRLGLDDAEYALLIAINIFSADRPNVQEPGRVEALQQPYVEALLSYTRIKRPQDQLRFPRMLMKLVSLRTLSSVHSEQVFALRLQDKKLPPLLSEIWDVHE

EC50: > 10 µM (inactive)
SMILES: O=S(=O)(Nc1ccc(C(O)(C(F)(F)F)C(F)(F)F)cc1)c1cccs1
